Experimental data: ChEMBL document CHEMBL4311956, “A Qualified Success: Discovery of a New Series of ATAD2 Bromodomain Inhibitors with a Novel Binding Mode Using High-Throughput Screening and Hit Qualification” (J Med Chem, 2019)
The source made the active and inactive calls. No cut-off for these calls is given here.

How the values were obtained:
[1] = biological target: T1, ATPase family AAA domain-containing protein 2 (Homo sapiens, UniProt Q6PL18); test: Displacement of SGRG-K(Ac)-GG-K(Ac)-GLG-K(Ac)-GGAKRHRKV-biotin) from His6/FLAG-tagged TEV fused ATAD2 bromodomain (981 to 1121 residues) (unknown origin) expressed in Escherichia coli BL21(DE3) cells after 30 mins by TR-FRET assay
T1 sequence (Q6PL18 whole entry): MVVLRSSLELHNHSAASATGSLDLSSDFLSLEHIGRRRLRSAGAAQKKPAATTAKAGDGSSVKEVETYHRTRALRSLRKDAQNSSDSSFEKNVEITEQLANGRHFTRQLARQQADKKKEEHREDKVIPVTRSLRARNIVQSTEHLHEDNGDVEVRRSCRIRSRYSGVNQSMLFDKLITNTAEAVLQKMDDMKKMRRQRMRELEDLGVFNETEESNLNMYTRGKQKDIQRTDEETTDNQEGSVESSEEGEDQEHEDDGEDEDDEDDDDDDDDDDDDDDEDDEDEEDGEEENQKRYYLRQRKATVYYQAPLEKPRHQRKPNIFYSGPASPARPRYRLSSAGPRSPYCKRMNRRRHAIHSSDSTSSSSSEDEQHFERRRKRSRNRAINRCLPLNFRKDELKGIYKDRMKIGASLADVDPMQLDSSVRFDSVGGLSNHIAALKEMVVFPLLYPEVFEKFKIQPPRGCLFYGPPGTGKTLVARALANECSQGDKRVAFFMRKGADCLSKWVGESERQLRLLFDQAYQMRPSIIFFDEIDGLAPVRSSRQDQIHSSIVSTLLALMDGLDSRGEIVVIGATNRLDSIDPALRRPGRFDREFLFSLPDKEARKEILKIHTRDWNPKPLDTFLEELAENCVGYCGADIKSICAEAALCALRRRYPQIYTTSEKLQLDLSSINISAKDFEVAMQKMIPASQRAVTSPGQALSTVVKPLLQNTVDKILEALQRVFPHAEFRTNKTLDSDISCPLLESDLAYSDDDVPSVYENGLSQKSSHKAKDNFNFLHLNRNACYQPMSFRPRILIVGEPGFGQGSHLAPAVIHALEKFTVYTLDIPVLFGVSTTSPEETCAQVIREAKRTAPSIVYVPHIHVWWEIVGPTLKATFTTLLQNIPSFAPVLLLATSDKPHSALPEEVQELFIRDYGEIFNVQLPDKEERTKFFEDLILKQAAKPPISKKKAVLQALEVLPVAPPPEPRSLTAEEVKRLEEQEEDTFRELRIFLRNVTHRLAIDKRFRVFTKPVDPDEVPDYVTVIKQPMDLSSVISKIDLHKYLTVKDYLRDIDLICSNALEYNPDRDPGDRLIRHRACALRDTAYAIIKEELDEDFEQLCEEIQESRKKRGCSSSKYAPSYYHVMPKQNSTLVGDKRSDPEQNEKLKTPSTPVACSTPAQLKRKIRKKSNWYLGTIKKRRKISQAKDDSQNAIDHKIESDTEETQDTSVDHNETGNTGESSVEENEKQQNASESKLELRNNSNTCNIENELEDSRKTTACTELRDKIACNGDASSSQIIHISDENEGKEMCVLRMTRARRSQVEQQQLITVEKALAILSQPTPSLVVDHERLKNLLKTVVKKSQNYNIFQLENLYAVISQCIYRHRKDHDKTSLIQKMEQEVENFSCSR

[2] = biological target: Bromodomain-containing protein 4 (Homo sapiens, UniProt O60885, Y390A); test: Displacement of Alexa Fluor 647 labelled ligand from His6-tagged BRD4 BD1 (1 to 477 residues)/BD2 Y390A mutant (unknown origin) after 30 mins by TR-FRET assay
In short: (§1)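 BET selectivity by TR-FRET fluoroligand displacement. Uses tandem BET bromodomain constructs carrying a mutation in the non-assayed bromodomain.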

[3] = biological target: Bromodomain-containing protein 4 (Homo sapiens, UniProt O60885, Y97A); test: Displacement of Alexa Fluor 647 labelled ligand from His6-tagged BRD4 BD2 (1 to 477 residues)/BD1 Y97A mutant (unknown origin) after 30 mins by TR-FRET assay; in short: as §1
[4] = biological target: T2, ATPase family AAA domain-containing protein 2 (Homo sapiens) (UniProt Q6PL18); test: Binding affinity to 15N-labelled ATAD2 (981 to 1108 residues) (unknown origin) at 100 uM by 1H-15N HSQC NMR analysis
T2 sequence (whole entry): T1 sequence (Q6PL18 whole entry)
In short: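 15N–1H HSQC spectra of labelled ATAD2 bromodomain recorded with and without compound at 100 μM. Binding is judged from spectral changes.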

[5] = biological target: T2, ATPase family AAA domain-containing protein 2 (Homo sapiens); test: Displacement of SGRG-K(Ac)-GG-K(Ac)-GLG-K(Ac)-GGAKRHRKV-biotin) from His6/FLAG-tagged TEV fused ATAD2 bromodomain (981 to 1121 residues) (unknown origin) expressed in Escherichia coli BL21(DE3) cells at 10 uM after 30 mins by TR-FRET assay relative to control
[6] = biological target: T1, ATPase family AAA domain-containing protein 2; test: Binding affinity to His6/FLAG-tagged TEV fused ATAD2 bromodomain (950 to 1148 residues) (unknown origin) expressed in Escherichia coli BL21(DE3) cells by surface plasmon resonance
In short: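 SPR screen of concentration–response up to 100 μM. Wild-type ATAD2 and a Y1021A/N1064A mutant lacking the acetyl-lysine binding motif were run in parallel. Hits were classed as binding, nonbinding or linear binding (nonsaturating response, calculated Kd above the top concentration).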

[7] = biological target: T1, ATPase family AAA domain-containing protein 2; test: Inhibition of ATAD2 bromodomain in human HUT78 chromatin lysate after 2 hrs by bromosphere competition binding assay
In short: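 Bromosphere chemoproteomic assay. Measures competitive inhibition of binding of endogenous full-length ATAD2 from Hut-78 cells.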

Row | SMILES | IC50 [1] | IC50 [2] | IC50 [3] | Activity [4] | inhibition [5] | Kd [6] | IC50 [7] | pIC50 [1]
1 | CC1(C2CC2)NC(=O)N(CC(=O)Nc2cccc(S(=O)(=O)N3CCCCC3)c2)C1=O (racemic) | > 100 µM | > 50.1 µM | 31.6 µM |  |  |  |  | 
2 | Cc1[nH]c(=O)c(C#N)c(C)c1CCC(=O)Nc1ccc(Cl)c(S(=O)(=O)N2CCCCC2)c1 | 1.26 µM | > 50.1 µM | > 50.1 µM | Active | 77% | 6.31 µM | 15.8 µM | 
3 | COc1ccc(NC(=O)CN2C(=O)NC(C)(C3CC3)C2=O)cc1S(=O)(=O)N1CCCCC1 (racemic) | > 100 µM | > 50.1 µM | > 50.1 µM |  |  |  |  | 
4 | O=C(CCNC1=NS(=O)(=O)c2ccccc21)Nc1ccc(Cl)c(S(=O)(=O)N2CCCC2)c1 | 10 µM | > 50.1 µM | > 50.1 µM | Active | 47% | 15.8 µM |  | 
5 | CC1(C2CC2)NC(=O)N(CC(=O)Nc2ccc(Cl)c(S(=O)(=O)N3CCCCC3)c2)C1=O (racemic) [listing 1 of 2 here] | 1.26 µM | > 50.1 µM | 50.1 µM |  |  | 2 µM | 15.8 µM | 
6 | Cc1ccc(NC(=O)CN2C(=O)CN(C)C2=O)cc1S(=O)(=O)N1CCCCC1 | 50.1 µM | > 501 µM | > 501 µM | Active | 30% | 50.1 µM |  | 
7 | CC1(C2CC2)NC(=O)N(CC(=O)Nc2ccc(Cl)c(S(=O)(=O)N3CCCCC3)c2)C1=O (stereo in doubt; 19) |  | > 50.1 µM | > 50.1 µM |  |  |  |  | 5.9
8 | CCC(=O)Nc1ccc(O)c(S(=O)(=O)N2CCCCC2)c1 | > 1000 µM |  |  |  |  |  |  | 
9 | CCC(=O)Nc1ccc(Br)c(S(=O)(=O)N2CCCCC2)c1 | 15.8 µM |  |  |  |  |  |  | 
10 | Cc1ccc(NC(=O)CN2C(=O)NC(C)(C)C2=O)cc1S(=O)(=O)N1CCCCCC1 | 10 µM | > 50.1 µM | > 50.1 µM | Active | 58% | 7.94 µM |  | 
11 | CCC(=O)Nc1ccc(C#N)c(S(=O)(=O)N2CCCCC2)c1 | > 1000 µM |  |  |  |  |  |  | 
12 | Cc1ccc(C2(C)NC(=O)N(CC(=O)Nc3ccc(C)c(S(=O)(=O)N4CCCCC4)c3)C2=O)cc1 (centres undefined) | 10 µM | 5.01 µM | > 50.1 µM | Active | 33% | 12.6 µM |  | 
13 | Cc1ccc(NC(=O)CN2C(=O)NC3(CCc4ccccc43)C2=O)cc1S(=O)(=O)N1CCCCC1 (centres undefined) | 7.94 µM | > 50.1 µM | > 50.1 µM | Active | 61% | 15.8 µM |  | 
14 | CN(C)S(=O)(=O)c1cc(NC(=O)CN2C(=O)NC3(CCCc4ccccc43)C2=O)ccc1Cl (centres undefined) | 5.01 µM | > 50.1 µM | > 50.1 µM | Active | 52% | 7.94 µM |  | 
15 | CCC(=O)Nc1ccc(C(F)(F)F)c(S(=O)(=O)N2CCCCC2)c1 | > 1000 µM |  |  |  |  |  |  | 
16 | CSCCC1NC(=O)N(CC(=O)Nc2ccc(Cl)c(S(=O)(=O)N3CCOCC3)c2)C1=O (centres undefined) | 10 µM | > 50.1 µM | > 50.1 µM | Active | 30 to 40% | 15.8 µM |  | 
17 | CCC(=O)Nc1ccc(CC)c(S(=O)(=O)N2CCCCC2)c1 | > 1000 µM |  |  |  |  |  |  | 
18 | CCC(=O)Nc1ccc(F)c(S(=O)(=O)N2CCCCC2)c1 | > 1000 µM |  |  |  |  |  |  | 
19 | CCC(=O)Nc1ccc(N)c(S(=O)(=O)N2CCCCC2)c1 | > 1000 µM |  |  |  |  |  |  | 
20 | Cc1ccccc1C(=O)NCC(=O)Nc1ccc(C)c(S(=O)(=O)N2CCCCCC2)c1 | 12.6 µM | > 50.1 µM | > 50.1 µM | Active | 39% | 31.6 µM | 39.8 µM | 
21 | CC1(C2CC2)NC(=O)N(CC(=O)Nc2ccc(Cl)c(S(=O)(=O)N3CCCCC3)c2)C1=O (stereo in doubt; 18) |  | 10 µM | 31.6 µM |  |  |  |  | 5.9
22 | Cc1ccc(NC(=O)CN2C(=O)NC(C)(C3CC3)C2=O)cc1S(=O)(=O)N1CCCCC1 (centres undefined) | 12.6 µM | > 50.1 µM | > 50.1 µM | Active | 52% | 20 µM |  | 
23 | CCC(=O)Nc1ccc(OC)c(S(=O)(=O)N2CCCCC2)c1 | > 1000 µM |  |  |  |  |  |  | 
24 | CC1(C2CC2)NC(=O)N(CC(=O)Nc2ccc(C(F)(F)F)c(S(=O)(=O)N3CCCCC3)c2)C1=O (racemic) | 10 µM | > 50.1 µM | 25.1 µM |  |  |  |  | 
25 | CC1(C2CC2)NC(=O)N(CC(=O)Nc2ccc(Cl)c(S(=O)(=O)N3CCCCC3)c2)C1=O (racemic) [listing 2 of 2 here] |  |  |  | Active | 79% |  |  | 
26 | CCN(CC)S(=O)(=O)c1cc(NC(=O)CN2C(=O)NC(C)(c3ccccc3)C2=O)ccc1C (centres undefined) | 31.6 µM | > 501 µM | 39.8 µM | Active | 29% | 50.1 µM |  | 
27 | O=C(CCNC(=O)c1ccccc1)Nc1ccc(Cl)c(S(=O)(=O)N2CCCCC2)c1 | > 100 µM | > 50.1 µM | 39.8 µM | Active | 27% | 50.1 µM |  | 
